This note sets out measurements from ChEMBL document CHEMBL2040709, “Synthesis, antidepressant and antimicrobial activities of some novel stearic acid analogues” (2012).

The structures appear in SMILES notation.

Common to all, as to type: functional
For test [1], the system named is Bacillus subtilis. Kind of test: Antibacterial activity against Bacillus subtilis at 500 ug/ml after 24 hrs by agar disc diffusion method. Particulars: read-out: DIZ. Put shortly:
(§1)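 Agar disc diffusion on nutrient agar plates surface-spread with standard inoculum ([…], 0.5 McFarland). Whatman No.1 paper discs (6 mm, dry-heat sterilised 140 °C, 1 h) were soaked in test compound at two concentrations (500 and 1000, as tabulated). DMSO-only discs and solvent/growth controls were included. Plates were inverted and incubated 24 h at 37 °C. Zones of inhibition were measured, and percentage potency was calculated per Indian Pharmacopoeia.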
For orientation: A growth-free zone around the sample is the usual read-out of agar diffusion tests.

Test [2] deals with Escherichia coli. Kind of test: Antibacterial activity against Escherichia coli at 1000 ug/ml after 24 hrs by agar disc diffusion method. As to conditions: read-out: DIZ. The method, boiled down: as §1
The test system of test [3] is Staphylococcus aureus. Kind of test: Antibacterial activity against Staphylococcus aureus at 500 ug/ml after 24 hrs by agar disc diffusion method. As to conditions: read-out: DIZ. Put shortly: as §1
Test [4] has as its system Candida albicans. The test is described as follows: […] at 500 to 1000 ug/ml after 24 hrs by agar disc diffusion method. Put shortly: as §1
Test [5] deals with Candida albicans. The test is described as follows: […] at 1000 ug/ml after 24 hrs by agar disc diffusion method. As to conditions: read-out: DIZ. The method, boiled down:
as §1

Test [6] concerns Staphylococcus aureus. The test is described as follows: Antibacterial activity against Staphylococcus aureus at 1000 ug/ml after 24 hrs by agar disc diffusion method. Particulars: read-out: DIZ. The method, boiled down:
as §1

The test system of test [7] is Mus musculus. The test is described as follows: Antidepressant activity in Swiss albino mouse assessed as decrease in immobility time at 30 mg/kg, ip administered 30 mins before test measured for 4 mins of total 6 mins test by forced swim test. Particulars: route intraperitoneal. The method, boiled down:
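Forced swim test in inbred male Swiss albino mice (20–30 g), groups of 6, acclimatised one week. The 30 mg/kg dose was suspended in 0.5% CMC and given i.p. 30 min before the test; controls received vehicle. Mice swam singly in a glass tank with 15 cm water at 25 ± 3 °C. Immobility was timed over the last 4 min of a 6 min session. Dunnett's test was applied.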

The test system of test [8] is Bacillus subtilis. The test is described as follows: Antibacterial activity against Bacillus subtilis at 1000 ug/ml after 24 hrs by agar disc diffusion method. Particulars: read-out: DIZ. Put shortly:
as §1

The test system of test [9] is Pseudomonas aeruginosa. The test is described as follows: Antibacterial activity against Pseudomonas aeruginosa at 500 ug/ml after 24 hrs by agar disc diffusion method. As to conditions: read-out: DIZ. Put shortly:
as §1

Test [10] deals with Candida albicans. Kind of test: […] at 500 ug/ml after 24 hrs by agar disc diffusion method. As to conditions: read-out: DIZ. The method, boiled down: as §1
Test [11] relates to Pseudomonas aeruginosa. The test is described as follows: Antibacterial activity against Pseudomonas aeruginosa at 500 to 1000 ug/ml after 24 hrs by agar disc diffusion method. Put shortly:
as §1

Test [12] deals with Staphylococcus aureus. Kind of test: Antibacterial activity against Staphylococcus aureus at 500 to 1000 ug/ml after 24 hrs by agar disc diffusion method. The method, boiled down: as §1
Test [13] relates to Mus musculus. The test is described as follows: Antidepressant activity in Swiss albino mouse assessed as increase in dopamine level in brain at 30 mg/kg, ip by HPLC analysis. Particulars: route intraperitoneal.
Test [14] deals with Pseudomonas aeruginosa. Kind of test: Antibacterial activity against Pseudomonas aeruginosa at 1000 ug/ml after 24 hrs by agar disc diffusion method. As to conditions: read-out: DIZ. Put shortly: as §1
Test [15] concerns Escherichia coli. Kind of test: Antibacterial activity against Escherichia coli at 500 ug/ml after 24 hrs by agar disc diffusion method. Particulars: read-out: DIZ. Put shortly: as §1
For test [16], the system named is Bacillus subtilis. Kind of test: Antibacterial activity against Bacillus subtilis at 500 to 1000 ug/ml after 24 hrs by agar disc diffusion method. Put shortly:
as §1

The test system of test [17] is Escherichia coli. Kind of test: Antibacterial activity against Escherichia coli at 500 to 1000 ug/ml after 24 hrs by agar disc diffusion method. Put shortly: as §1

For `CCCCCCCCCCCCCCCCCc1nnc(-c2ccccc2)n1N`, the zone of inhibition at 500 µg/mL in the test with Bacillus subtilis [1] stood at 12 mm; in the test with Staphylococcus aureus [3] it was 13 mm; in the test with Pseudomonas aeruginosa [9], 13 mm; in the test on Candida albicans [10], 15 mm; in the test with Escherichia coli [15] it was 16 mm. The zone of inhibition at 1000 µg/mL in the test with Escherichia coli [2] worked out at 17 mm; with Candida albicans [5], 22 mm; in the test with Staphylococcus aureus [6], 18 mm; in the test with Bacillus subtilis [8], 15 mm; in the test with Pseudomonas aeruginosa [14], 16 mm. The Activity in the test with Candida albicans [4] is 65.97%; in the test with Pseudomonas aeruginosa [11] it was 59.45%; in the test with Staphylococcus aureus [12], 75.78%; in the test with Mus musculus [13], 0.367 ng/mg; with Bacillus subtilis [16], 93.3%; in the test on Escherichia coli [17], 93.3%. The Time in the test with Mus musculus [7] is reported as 68.83 s.
In the case of `CN(C)[C@@H]1C(O)=C(C(N)=O)C(=O)[C@@]2(O)C(O)=C3C(=O)c4c(O)cccc4[C@@](C)(O)[C@H]3C[C@@H]12` [TETRACYCLINE], the zone of inhibition at 500 µg/mL is 13 mm in the test on Bacillus subtilis [1], 18 mm with Staphylococcus aureus [3], 16 mm with Pseudomonas aeruginosa [9] and 18 mm in the test with Escherichia coli [15]. For the same molecule, the zone of inhibition at 1000 µg/mL amounted to 23 mm in the test with Escherichia coli [2], 19 mm in the test with Staphylococcus aureus [6], 20 mm in the test on Bacillus subtilis [8] and 22 mm in the test with Pseudomonas aeruginosa [14].
Regarding `CN(C)CCCN1c2ccccc2CCc2ccc(Cl)cc21` [CLOMIPRAMINE], the Time with Mus musculus [7] was 52.97 s. Besides, the Activity in the test with Mus musculus [13] came to 0.42 ng/mg.
For `CCCCCCCCCCCCCCCCCc1nnc(-c2ccccc2)o1`, the zone of inhibition at 500 µg/mL with Bacillus subtilis [1] worked out at 13 mm; in the test on Staphylococcus aureus [3], 14 mm; in the test on Pseudomonas aeruginosa [9], 16 mm; with Candida albicans [10], 15 mm; in the test with Escherichia coli [15], 14 mm. Further, the zone of inhibition at 1000 µg/mL stood at 18 mm with Escherichia coli [2]; 20 mm in the test on Candida albicans [5]; 21 mm in the test with Staphylococcus aureus [6]; 16 mm in the test with Bacillus subtilis [8]; 17 mm in the test on Pseudomonas aeruginosa [14]. Also, the Activity in the test with Candida albicans [4] came out at 56.71%; in the test on Pseudomonas aeruginosa [11], 60.95%; with Staphylococcus aureus [12], 94.6%; in the test with Mus musculus [13], 0.25 ng/mg; in the test with Bacillus subtilis [16] it was 75.78%; in the test with Escherichia coli [17], 93.3%. The Time in the test with Mus musculus [7] came to 70 s.
Consider `CCCCCCCCCCCCCCCCCc1nn2c(-c3ccccc3)nnc2s1`, for which the zone of inhibition at 500 µg/mL is 13 mm in the test on Bacillus subtilis [1]; 16 mm in the test on Staphylococcus aureus [3]; 15 mm with Pseudomonas aeruginosa [9]; 15 mm in the test with Candida albicans [10]; 16 mm with Escherichia coli [15]. The zone of inhibition at 1000 µg/mL was found to be 19 mm with Escherichia coli [2]; 19 mm in the test with Candida albicans [5]; 17 mm in the test with Staphylococcus aureus [6]; 16 mm with Bacillus subtilis [8]; 19 mm in the test with Pseudomonas aeruginosa [14]. Besides, the Activity was determined as 92.57% in the test with Candida albicans [4]; 93.88% with Pseudomonas aeruginosa [11]; 79.35% in the test with Staphylococcus aureus [12]; 1.455 ng/mg in the test on Mus musculus [13]; 93.88% in the test with Bacillus subtilis [16]; 84.08% in the test with Escherichia coli [17]. In the test on Mus musculus [7], the Time is recorded as 62.67 s.
